Measurements as given in ChEMBL document CHEMBL1795273, “Curcumin analogues as possible anti-proliferative & anti-inflammatory agents” (Eur J Med Chem, 2011).
Calls of active or inactive are those of the source. The rule behind the calls is not given here.

Experiments:
NCI-H460 [1] = assay: Cytotoxicity against human NCI-H460 cells after 48 hrs by sulforhodamine B assay; type: cell-based; conditions: nci-h460, 48 h
Summary of the method: (§1)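 Cells grown in RPMI 1640 with 5% heat-inactivated FCS, 2 mM L-glutamine and antibiotics, 37 °C, 5% CO2; viability >95% by trypan blue. Seeded 5.000-7.500 cells/well and preincubated 24 h. Compounds in DMSO added at 10-fold dilutions (100 to 0.01 µM) for 48 h. Fixed with cold TCA, SRB-stained, absorbance read at 530 nm. GI50, TGI and LC50 derived from three independent experiments, each in triplicate.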

MCF7 [2] = assay: Cytotoxicity against human MCF7 cells after 48 hrs by sulforhodamine B assay; type: cell-based; conditions: mcf7, 48 h; summary of the method: as §1
SF-268 [3] = assay: Antiproliferative activity against human SF268 cells after 48 hrs by sulforhodamine B assay; type: functional; conditions: SF-268, 48 h
Summary of the method: (§2)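 Cells grown in RPMI 1640 with 5% heat-inactivated FCS, 2 mM L-glutamine and antibiotics at 37 °C, 5% CO2; viability >95% by trypan blue. Seeded at 5.000-7.500 cells/well and preincubated 24 h. Compound in DMSO added at 10-fold dilutions (100 to 0.01 µM) for 48 h. TCA fixation, SRB staining, absorbance at 530 nm. GI50, TGI and LC50 derived. Three independent experiments, each in triplicate.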

MCF7 [4] = assay: Antiproliferative activity against human MCF7 cells after 48 hrs by sulforhodamine B assay; type: functional; conditions: MCF7, 48 h; summary of the method: as §2
[5] = Lipophilicity, RM of the compound assessed by RPTLC; type: physicochemical
Summary of the method: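 Determined by reverse-phase TLC with plates developed in mobile-phase-saturated closed tanks at 24 °C and spots detected under UV. RM = log[(1/Rf) − 1], from 10 individual Rf measurements.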

NCI-H460 [6] = assay: Antiproliferative activity against human NCI-H460 cells after 48 hrs by sulforhodamine B assay; type: functional; conditions: NCI-H460, 48 h; summary of the method: as §2
Rattus norvegicus [7] = assay: Antiinflammatory activity in carrageenan-induced Fischer-344 rat paw oedema at 0.01 mmol/kg, ip after 3.5 hrs; type: functional; conditions: for inhibition in vivo at 10 µmol/kg: Fischer-344, ip
Summary of the method: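 Fischer-344 rats (150–200g), both sexes, pregnant females excluded, 6–15 per group. Oedema induced in right hind paw by intradermal 0.1 mL 2% carrageenin in water. Compound given ip with the carrageenin, dissolved in water (HCl salt) or suspended with Tween 80 (bases). Euthanized at 3.5 h. Injected minus uninjected paw weight compared with water-treated controls as % inhibition. Mean of two experiments.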

[8] = target: Aldo-keto reductase family 1 member B1 (Rattus norvegicus) (UniProt P07943); assay: Inhibition of ALR2 in Fischer-344 rat lens at 100 uM; type: tissue-based; conditions: Lens of camera-type eye
Summary of the method: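 Enzyme partially purified from lenses of Fischer-344 rats of both sexes. Lenses homogenized in cold water, spun at 10000 g, 0-4 °C, 15 min; supernatant precipitated at 40% ammonium sulphate saturation and spun again. Compound in 10% aqueous DMSO, tested at 100 µM. D,L-glyceraldehyde substrate; NADPH consumption read at 340 nm. At least triplicate.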

Glycine max = assay: Inhibition of soybean 5LOX assessed as conversion of sodium linoleate to 13-[…] acid at 100 uM
Summary of the method: (§3)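 Soybean lipoxygenase (1/9 × 10^-4 w/v in saline) incubated at room temperature with compound in DMSO and 0.1 mM sodium linoleate. Formation of 13-hydroperoxylinoleic acid followed at 234 nm. NDGA reference inhibitor. At least triplicate.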

SF-268 [9] = assay: Cytotoxicity against human SF268 cells after 48 hrs by sulforhodamine B assay; type: cell-based; conditions: sf-268, 48 h; summary of the method: as §1
Rattus norvegicus [10] = assay: Toxicity in Fischer-344 rat assessed as ulcerogenicity at 0.2 mmol/kg, ip; type: organism-based; conditions: in vivo
[11] = Therapeutic index, ratio of LC50 for human MCF7 cells to GI50 for human MCF7 cells; type: cell-based; conditions: read-out: TI
Summary of the method: (§4)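 Index is LC50/GI50 from the 48 h SRB growth assay (100–0.01 µM, 10-fold dilutions). Where LC50 exceeded 100 µM, the highest concentration tested, it was taken as 100 µM.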

[12] = Therapeutic index, ratio of LC50 for human SF268 cells to GI50 for human SF268 cells; type: cell-based, SF-268; conditions: read-out: TI; summary of the method: as §4
[13] = Therapeutic index, ratio of LC50 for human NCI-H460 cells to GI50 for human NCI-H460 cells; type: cell-based; conditions: read-out: TI; summary of the method: as §4
[14] = Inhibition of soybean 5LOX assessed as conversion of sodium linoleate to 13-[…] acid; parameters: species or system Glycine max; summary of the method: as §3

SMILES	LC50 (NCI-H460 [1])	LC50 (MCF7 [2])	GI50 (SF-268 [3])	TGI (SF-268 [3])	GI50 (MCF7 [4])	TGI (MCF7 [4])	Rm [5]	GI50 (NCI-H460 [6])	TGI (NCI-H460 [6])	inhibition in vivo at 10 µmol/kg (Rattus norvegicus [7])	inhibition [8]	inhibition (Glycine max)	LC50 (SF-268 [9])	Activity (Rattus norvegicus [10])	selectivity ratio [11]	selectivity ratio [12]	selectivity ratio [13]	IC50 [14]	inhibition (Rattus norvegicus [7])
O=C1/C(=C/c2ccc(OCc3ccc(Br)cc3)cc2)CNC/C1=C\c1ccc(OCc2ccc(Br)cc2)cc1	> 100 µM	> 100 µM	> 100 µM	> 100 µM	49.9 µM	96.8 µM	0.076	> 100 µM	> 100 µM	49%	inactive	18%	> 100 µM	Non-toxic	2				
Cc1ccc(/C=C2\CNC/C(=C\c3ccc(C)s3)C2=O)s1	> 100 µM	> 100 µM	65.2 µM	> 100 µM	80.7 µM	> 100 µM	0.031	99.3 µM	> 100 µM	62%	inactive	inactive	> 100 µM	Non-toxic	1.2	1.5	1		
O=C1/C(=C/c2ccccc2)CNC/C1=C\c1ccccc1	10.3 µM	9 µM	0.9 µM	4.7 µM	0.8 µM	4.1 µM	0.135	2 µM	6.1 µM	43%	49%	8%	9.1 µM	Non-toxic	11.6	10	5.2		
O=C1/C(=C/c2ccc3[nH]ccc3c2)CNC/C1=C\c1ccc2[nH]ccc2c1	> 100 µM	> 100 µM	> 100 µM	> 100 µM	69.5 µM	> 100 µM	0.166	> 100 µM	> 100 µM	36%	inactive		> 100 µM	Non-toxic	1.4			410 µM	
O=C1/C(=C/c2c[nH]cn2)CNC/C1=C\c1c[nH]cn1	> 100 µM	> 100 µM	> 100 µM	> 100 µM	> 100 µM	> 100 µM	-0.552	> 100 µM	> 100 µM	11.5%	inactive	36%	> 100 µM	Non-toxic					
O=C1/C(=C/c2cccs2)CNC/C1=C\c1cccs1	> 100 µM	> 100 µM	98.8 µM	> 100 µM	> 100 µM	> 100 µM	0.176	> 100 µM	> 100 µM		45.5%		> 100 µM	Non-toxic		1		330 µM	inactive
COc1ccc2c(c1)c(CC(=O)O)c(C)n2C(=O)c1ccc(Cl)cc1 [INDOMETHACIN]										47%									
O=C1/C(=C/c2c[nH]c3ccccc23)CNC/C1=C\c1c[nH]c2ccccc12	8.7 µM	8.2 µM	3.3 µM	5.7 µM	3.7 µM	6 µM	0.597	3.5 µM	6.1 µM	33%	27.8%		8.2 µM	Non-toxic	2.2	2.5	2.4	280 µM	
COc1cc(/C=C/C(=O)CC(=O)/C=C/c2ccc(O)c(OC)c2)ccc1O [CURCUMIN]	83.4 µM	67.2 µM	5.1 µM	9.2 µM	4.7 µM	8.3 µM		16.7 µM	50.1 µM		12%	38%	61 µM		14.2	11.9	5		
Cc1ccsc1/C=C1\CNC/C(=C\c2sccc2C)C1=O	> 100 µM	> 100 µM	53.8 µM	> 100 µM	63 µM	> 100 µM	-0.03	73.2 µM	> 100 µM	27%	56%	inactive	> 100 µM	Non-toxic	1.6	1.9	1.4		
